pPAFAH FP inh = pPAFAH enzyme inhibitors, primary screen, biochemical, fluorescence polarization, human. Platelet-activating factor acetylhydrolase (Homo sapiens), Q13093. recombinant pPAFAH, FP-rhodamine probe fluorescence polarization. inhibition, % at 3.39 µM. 330,000 tested, 1.5% active. AID 463082, 2010;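 active = inhibition above the mean inhibition across the screen plus 3 SD, cut at about 25% in these data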;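 also: inhibitors block binding of the rhodamine activity-based probe so polarization drops; 0% = enzyme with DMSO and 100% = wells lacking pPAFAH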
Apaf1 inhib = inhibitors of human Apaf-1 apoptosome, primary screen, biochemical, DEVD-Rh110 fluorescence, uHTS; 330,000 tested, 0.71% active; reconstituted apoptosome caspase-3 activity; inhibition, % at 20 µM; active = inhibition of at least 40% at 20 µM;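 also: plate controls were DMSO wells for no effect and DEVD-CHO caspase inhibitor wells for full effect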
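System: reconstituted apoptosome with Apaf-1, cytochrome c, caspase-9, procaspase-3, dATP; Signal: Rh110 fluorescence intensity; Schedule: 30 min compound preincubation, 50 min activation, room temperature; Reagent: cytochrome c trigger plus (Z-DEVD)2-Rh110 caspase-3 substrate.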
PAFAH2 inh = PAFAH2 enzyme inhibitors, primary screen, biochemical, fluorescence polarization, human | inhibition, % at 3.39 µM | Platelet-activating factor acetylhydrolase 2, cytoplasmic (Homo sapiens), Q99487 | AID 492956, 2010 | 340,000 tested, 0.99% active | recombinant PAFAH2, FP-rhodamine activity probe;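 active = inhibition above the mean over all tested compounds plus 3 SD, cut at about 30% in these data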;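 also: inhibitors block probe labeling of enzyme so polarization drops; 0% = enzyme with DMSO and 100% = wells lacking PAFAH2 protein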
PAFAH1B2 inh = PAFAH1B2 enzyme inhibitors, primary screen, biochemical, fluorescence polarization, human. Platelet-activating factor acetylhydrolase IB subunit alpha2 (Homo sapiens), P68402. recombinant PAFAH1B2, FP-rhodamine activity probe. inhibition, % at 3.39 µM. 340,000 tested, 1.2% active. AID 492953, 2010;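 active = inhibition above the mean of all tested compounds plus 3 SD, cut at about 24% in these data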;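 also: 0% = enzyme with DMSO and 100% = wells lacking PAFAH1B2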
Target sequence (P68402 whole entry, looked up): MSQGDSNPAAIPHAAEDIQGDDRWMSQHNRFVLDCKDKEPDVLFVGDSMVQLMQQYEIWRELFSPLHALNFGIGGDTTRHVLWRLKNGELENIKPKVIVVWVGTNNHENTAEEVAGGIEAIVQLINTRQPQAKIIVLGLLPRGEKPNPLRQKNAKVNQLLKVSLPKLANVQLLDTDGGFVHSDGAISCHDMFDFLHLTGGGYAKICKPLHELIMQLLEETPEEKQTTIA
PAFAH1B3 FP inh = PAFAH1B3 enzyme inhibitors, primary screen, biochemical, fluorescence polarization, human | 340,000 tested, 0.28% active | inhibition, % at 3.39 µM | Platelet-activating factor acetylhydrolase IB subunit alpha1 (Homo sapiens), Q15102 | AID 492972, 2010 | recombinant PAFAH1B3, FP-rhodamine probe;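 active = inhibition above the screen-wide average of all tested compounds plus 3 SD, cut at about 25% in these data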;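 also: 0% = enzyme with DMSO only and 100% = wells lacking PAFAH1B3 protein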
Target sequence (Q15102 whole entry, looked up): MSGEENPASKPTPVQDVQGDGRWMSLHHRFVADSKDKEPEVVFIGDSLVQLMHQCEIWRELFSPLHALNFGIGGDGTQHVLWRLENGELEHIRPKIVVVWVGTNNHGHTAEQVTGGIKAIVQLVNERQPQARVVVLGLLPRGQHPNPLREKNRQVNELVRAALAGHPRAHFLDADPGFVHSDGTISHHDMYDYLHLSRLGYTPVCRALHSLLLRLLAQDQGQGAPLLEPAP
* marks the source's active call; other numbers are inactive results; nt = no result given. Shown are actives, neighbours in structure and some others; about 3.1% of the full set was active somewhere.

SMILES	pPAFAH FP inh	Apaf1 inhib	PAFAH2 inh	PAFAH1B2 inh	PAFAH1B3 FP inh
O=C(COC(=O)C1CC1)Nc1ccc(Cl)cc1Cl	8.9	-10.4	63.8*	3.6	12.7
OCC[C@H]1C[C@H](O)[C@@H](O)[C@@]2(CCCc3ccccc3O2)O1	4.2	-2.1	2.5	2.3	0.9
CCN(CC)CCN(C(=O)c1ccc2c(c1)CCCC2)c1nc2cc(OC)c(OC)cc2s1	10.9	47.5*	-0.8	-1.9	6.1
O=C(/C=C/c1ccccc1)NCCSc1ccc(Cl)cc1	1.7	18.0	2.2	28.8*	3.9
C/C(=N/NC(=O)CN1CCN(S(=O)(=O)c2ccc(Br)cc2)CC1)c1ccco1	2.7	2.1	4.0	27.5*	3.9
Cc1c(OCC(=O)NC2CCN(Cc3ccccc3)CC2)ccc2c3c(c(=O)oc12)CCC3	5.5	15.2	-3.5	-0.7	14.8
Nc1ccc(O)c2ccccc12	16.8	67.7*	nt	nt	nt
CC1Cc2ccccc2N1C(=O)c1ccc(F)c(S(=O)(=O)N2CCOCC2)c1 (configuration not stated)	-0.9	-2.6	3.2	12.3	13.9
Cc1c(Cl)ccc2c1NC(=O)C21NC(CCC(N)=O)[C@H]2C(=O)N(c3ccc(Cl)cc3)C(=O)[C@H]21 (some centres not stated)	24.9*	7.1	10.3	-1.6	-3.8
CCN(CC)CCC(O)(c1ccc2c(c1)OCO2)c1cc(OC)c(OC)c(OC)c1 (configuration not stated)	nt	nt	1.2	6.2	4.3
CC(NS(=O)(=O)c1ccccc1)C(=O)Nc1ccc2c(c1)OCCO2 (configuration not stated)	5.0	-2.4	-0.4	4.3	4.1
CN=c1scc(-c2ccccc2F)n1/N=C/c1ccc(O)c(O)c1O	nt	nt	3.1	-5.4	6.8
CCN(CC)C1Oc2cc3c(cc2C(c2cc(OC)c(OC)c(OC)c2)C1C)OCO3 (configuration not stated)	nt	nt	5.3	2.5	1.8
N#Cc1c(N)nc2c3c(sc(=N)c2c1N)NC(=O)CC3c1c(F)cccc1Cl (configuration not stated)	26.6*	21.5	3.6	-16.8	1.6
COc1cc(/C=C(\CCC(=O)O)c2nc3ccccc3s2)ccc1OCC(=O)Nc1c(Cl)cccc1Cl	5.5	0.8	-0.1	66.9*	5.9
CN1C[C@@H]2[C@@H]3C(=O)N(Cc4ccccc4)C(=O)[C@@H]3[C@](Cc3ccccc3)(C1=O)N2C(=O)c1ccc(F)cc1	nt	nt	1.1	8.9	7.4
COc1ccc(CCN2CC(C(=O)N(C)CC(=O)Nc3ccc(F)c(F)c3F)CC2=O)cc1OC (configuration not stated)	nt	nt	0.3	-4.7	4.8
Cc1nc(NC(=O)C2CC2)sc1C(=O)Nc1ccccc1Cl	nt	-3.7	8.0	3.0	10.7
CC1(OC(=O)c2ccc(Cl)nc2)C(=O)C=C2C=C(c3ccsc3)OC=C2C1=O (configuration not stated)	46.7*	21.7	nt	nt	nt
O=C(O)c1ccccc1/C=N/NC(=O)c1cc(-c2ccco2)nc2ccccc12	32.0*	14.0	19.3	1.1	14.5
CN(C)c1ccc(O)c2c1CC1CC3C(N(C)C)C(=O)C(C(N)=O)=C(O)[C@@]3(O)C(=O)C1=C2O (some centres not stated)	33.4*	-0.7	8.1	7.5	10.8
CCn1c(=O)c(=O)n(CC)c2cc(S(=O)(=O)Nc3ccc(C)cc3)ccc21	25.5*	-8.6	8.3	-0.1	4.1
N/C(=N\OC(=O)CCCOc1ccccc1)c1ccncc1	-0.9	-3.0	1.9	13.8	0.0
O=S(=O)(c1ccc(Cl)cc1)N1CCCC(C(F)(F)F)C1 (configuration not stated)	6.1	8.9	7.4	30.4*	5.3
CC(=O)c1c(C)[nH]c(C(=O)CN2CCN(S(=O)(=O)c3ccccc3[N+](=O)[O-])CC2)c1C	1.1	3.5	-2.3	-0.7	-1.1
SMILES	pPAFAH FP inh	Apaf1 inhib	PAFAH2 inh	PAFAH1B2 inh	PAFAH1B3 FP inh
CC(C)(C)OC(=O)NCCCCC1=CC2=CC(=O)C(C)(OC(=O)c3cnc4ccccc4n3)C(=O)C2=CO1 (configuration not stated)	41.6*	12.8	nt	nt	nt
N#CCCN(C(=O)COC(=O)Cc1c[nH]c2ccccc12)c1ccccc1	8.1	14.8	-2.8	5.8	13.9
C/C=C1\COC(C(=O)NCc2ccccc2)(C(F)(F)F)C=C1C=C(C)C (configuration not stated)	1.9	3.5	2.8	-1.1	-1.4
CCn1nc(NS(=O)(=O)c2ccccc2[N+](=O)[O-])c2cc3cccc(C)c3nc21	17.1	4.4	10.2	6.7	8.1
Cc1ccc(C(=O)c2ccc([N+](=O)[O-])cc2)cc1	-3.6	-8.0	-4.2	-2.9	12.5
CCc1ccccc1Nc1ccc(C(=O)O)cc1N	20.9	-2.3	7.3	1.9	4.9
CCCCCCN(C(=O)CCCCCN1C(=O)NC(c2ccc(-c3ccccc3)cc2)C(C(=O)OCc2ccccc2)=C1C)C(C)C(=O)NCCCC (configuration not stated)	28.5*	17.3	nt	nt	nt
O=C(Cc1ccc(Cl)c(Cl)c1)Nc1ccc(S(=O)(=O)Nc2ncccn2)cc1	7.3	-7.9	-0.6	5.5	-0.6
O=C(NC1CCCc2ccccc21)c1ccccc1OC(F)F (configuration not stated)	2.7	1.3	-7.2	3.1	0.3
N#CC1=C(N)Oc2cc(N)ccc2C1c1ccsc1 (configuration not stated)	14.9	1.7	2.2	1.4	7.0
CC(=O)N1c2ccc(S(=O)(=O)NCCc3ccc(Cl)cc3)cc2CC1C (configuration not stated)	29.7*	-2.5	-2.4	15.8	-2.9
Cc1ccc(N(CC(=O)NC2CCCC2)C(=O)c2nsc(Cl)c2Cl)cc1	2.2	6.2	-6.7	2.2	7.3
Oc1cccc(O)c1O	95.6*	2.1	nt	nt	nt
O=C(CSc1nccc(=O)[nH]1)NN(c1ccccc1)c1ccccc1	1.3	-0.9	-4.5	0.6	9.9
O=C(O)c1cccc(N2C(=O)CSC2c2ccccc2)c1 (configuration not stated)	2.8	4.9	-8.0	27.4*	6.2
CCCOc1ccc(C(C)=O)cc1CSCCC#N	0.1	3.6	-1.7	3.0	4.7
N#CC1=C(N)NC(SCc2ccc(F)cc2)=C(C#N)C12CCCCC2	0.3	15.4	4.7	27.6*	-6.2
CNc1nc2ccccc2n1CC(=O)c1ccccc1	nt	-14.4	3.7	-0.8	11.3
Cc1c(NC(=O)/C(C#N)=C/c2ccc(-c3ccccc3Cl)o2)c(=O)n(-c2ccccc2)n1C	27.4*	19.5	1.8	-1.1	8.1
Cc1cc(-c2ccc(C(C)C)c(S(=O)(=O)N3CCN(c4ccccn4)CC3)c2)on1	-1.3	14.4	12.1	0.4	0.7
N#Cc1c(N)nc2c3c(sc(=N)c2c1N)NC(=O)CC3c1ccccc1 (configuration not stated)	28.4*	16.2	2.4	-5.9	7.4

Assay outcomes (PubChem)
